The target in data set [1] is T1, Muscarinic acetylcholine receptor M1 (Homo sapiens) (UniProt P11229).
T1 sequence (whole entry): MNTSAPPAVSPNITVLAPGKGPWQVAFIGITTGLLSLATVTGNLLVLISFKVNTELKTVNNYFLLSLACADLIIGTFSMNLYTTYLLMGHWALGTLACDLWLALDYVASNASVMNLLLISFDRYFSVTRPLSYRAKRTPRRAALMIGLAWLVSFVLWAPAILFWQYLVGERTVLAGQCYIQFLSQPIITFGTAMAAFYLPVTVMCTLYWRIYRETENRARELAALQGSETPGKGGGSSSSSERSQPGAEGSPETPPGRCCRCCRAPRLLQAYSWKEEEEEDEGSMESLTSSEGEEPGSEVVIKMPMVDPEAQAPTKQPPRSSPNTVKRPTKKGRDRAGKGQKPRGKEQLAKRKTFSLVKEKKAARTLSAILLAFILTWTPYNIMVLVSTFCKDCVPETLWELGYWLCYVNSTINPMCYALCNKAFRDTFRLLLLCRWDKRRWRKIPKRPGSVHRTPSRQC
Kind of data set: Agonist activity at human muscarinic acetylcholine receptor M1 expressed in CHO cells assessed as calcium mobilization at 0.3 uM by FLIPR assay relative to acetylcholine. In kind it is functional, cell-based. (In general: A change in cytosolic calcium serves as a functional read-out for many receptors and channels.)

In data set [2] the target is T2, Muscarinic acetylcholine receptor M2 (Homo sapiens) (UniProt P08172).
T2 sequence (whole entry): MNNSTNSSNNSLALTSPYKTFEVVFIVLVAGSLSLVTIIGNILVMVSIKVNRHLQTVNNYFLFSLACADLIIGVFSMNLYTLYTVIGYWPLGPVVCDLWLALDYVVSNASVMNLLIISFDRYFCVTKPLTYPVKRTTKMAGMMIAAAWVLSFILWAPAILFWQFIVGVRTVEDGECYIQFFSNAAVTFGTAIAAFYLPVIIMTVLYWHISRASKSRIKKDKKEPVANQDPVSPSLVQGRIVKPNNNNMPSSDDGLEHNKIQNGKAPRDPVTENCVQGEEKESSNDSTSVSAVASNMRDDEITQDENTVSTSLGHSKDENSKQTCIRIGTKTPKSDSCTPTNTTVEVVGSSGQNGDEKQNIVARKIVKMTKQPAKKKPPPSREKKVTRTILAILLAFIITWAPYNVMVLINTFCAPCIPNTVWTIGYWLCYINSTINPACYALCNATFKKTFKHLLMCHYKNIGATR
The data set can be described thus: Agonist activity at human muscarinic acetylcholine receptor M2 expressed in CHO cells assessed as calcium mobilization at 0.3 uM by FLIPR assay relative to acetylcholine. In kind it is functional, cell-based.

Data set [3] deals with Muscarinic acetylcholine receptor M3 (Homo sapiens) (UniProt P20309). The data set can be described thus: Agonist activity at human muscarinic acetylcholine receptor M3 expressed in CHO cells assessed as calcium mobilization at 0.3 uM by FLIPR assay relative to acetylcholine. The data set is classed as functional, cell-based.
Data set [4] concerns the target T3, Muscarinic acetylcholine receptor M4 (Homo sapiens) (UniProt P08173).
T3 sequence (whole entry): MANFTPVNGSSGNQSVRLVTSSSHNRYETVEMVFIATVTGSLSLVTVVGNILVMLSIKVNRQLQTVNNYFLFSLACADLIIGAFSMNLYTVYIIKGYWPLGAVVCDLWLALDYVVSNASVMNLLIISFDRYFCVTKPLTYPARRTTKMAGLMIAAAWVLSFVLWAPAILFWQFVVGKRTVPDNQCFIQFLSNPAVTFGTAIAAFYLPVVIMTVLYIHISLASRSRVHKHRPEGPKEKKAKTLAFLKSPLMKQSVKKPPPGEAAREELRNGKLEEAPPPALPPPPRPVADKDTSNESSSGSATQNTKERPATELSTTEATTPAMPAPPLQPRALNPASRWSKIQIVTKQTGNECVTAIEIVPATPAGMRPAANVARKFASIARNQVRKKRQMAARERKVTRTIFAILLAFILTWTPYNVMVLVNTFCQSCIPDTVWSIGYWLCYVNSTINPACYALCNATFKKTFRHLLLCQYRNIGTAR
The data set can be described thus: Agonist activity at human muscarinic acetylcholine receptor M4 expressed in CHO cells assessed as calcium mobilization at 0.3 uM by FLIPR assay relative to acetylcholine. In kind it is functional, cell-based.

Data set [5] addresses T4, Muscarinic acetylcholine receptor M5 (Homo sapiens) (UniProt P08912).
T4 sequence (whole entry): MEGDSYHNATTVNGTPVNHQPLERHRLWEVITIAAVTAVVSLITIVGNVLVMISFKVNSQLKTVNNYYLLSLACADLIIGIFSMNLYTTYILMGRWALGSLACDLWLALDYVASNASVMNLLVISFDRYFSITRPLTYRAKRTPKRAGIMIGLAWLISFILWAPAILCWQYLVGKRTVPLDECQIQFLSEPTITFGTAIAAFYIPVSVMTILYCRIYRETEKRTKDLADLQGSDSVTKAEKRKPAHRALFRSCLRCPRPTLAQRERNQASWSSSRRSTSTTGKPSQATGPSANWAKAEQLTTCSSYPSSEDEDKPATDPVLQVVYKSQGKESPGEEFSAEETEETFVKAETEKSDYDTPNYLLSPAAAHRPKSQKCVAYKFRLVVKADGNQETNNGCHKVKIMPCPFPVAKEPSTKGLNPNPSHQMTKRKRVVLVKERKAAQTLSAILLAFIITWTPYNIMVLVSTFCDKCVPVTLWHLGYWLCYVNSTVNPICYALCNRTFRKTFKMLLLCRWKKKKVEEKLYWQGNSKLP
Kind of data set: Agonist activity at human muscarinic acetylcholine receptor M5 expressed in CHO cells assessed as calcium mobilization at 10 uM by FLIPR assay relative to acetylcholine. The data set is classed as functional, cell-based.

The target of data set [6] is Voltage-gated inwardly rectifying potassium channel KCNH2 (Homo sapiens, UniProt Q12809). The data set can be described thus: Inhibition of human ERG tail current after 5 mins by patch-clamp method. Background: Patch clamp records ionic current or voltage across a cell membrane.
For data set [7], the target named is T5, Muscarinic acetylcholine receptor M4 (Homo sapiens, UniProt P08173).
T5 sequence (P08173 whole entry): T3 sequence (whole entry)
Kind of data set: Agonist activity at human muscarinic acetylcholine receptor M4 expressed in CHO cells assessed as calcium mobilization by FLIPR assay. The data set is classed as functional, cell-based.

Data set [8] addresses T6, Muscarinic acetylcholine receptor M1 (Homo sapiens, UniProt P11229).
T6 sequence (P11229 whole entry): T1 sequence (whole entry)
The data set can be described thus: Agonist activity at human muscarinic acetylcholine receptor M1 expressed in CHO cells assessed as calcium mobilization by FLIPR assay. The data set is classed as functional, cell-based.

The target in data set [9] is T3, Muscarinic acetylcholine receptor M4 (Homo sapiens). Kind of data set: Intrinsic activity at human muscarinic acetylcholine receptor M4 expressed in CHO cells assessed as calcium mobilization by FLIPR assay relative to acetylcholine. The data set is classed as functional, cell-based.
In data set [10] the target is T1, Muscarinic acetylcholine receptor M1 (Homo sapiens). Kind of data set: Intrinsic activity at human muscarinic acetylcholine receptor M1 expressed in CHO cells assessed as calcium mobilization by FLIPR assay relative to acetylcholine. The data set is classed as functional, cell-based.
Data set [11] in a line: Oral bioavailability in rat at 1 mg/kg. In kind it is ADME, organism-based. The conditions noted are these: in vivo.
Data set [12] can be described thus: Ratio of drug level in brain to plasma in rat. The data set is classed as ADME. The conditions noted are these: brain and plasma, read-out: BPR.
The target of data set [13] is T1, Muscarinic acetylcholine receptor M1 (Homo sapiens). The data set can be described thus: Competitive antagonist activity at human muscarinic acetylcholine receptor M1 expressed in CHO cells assessed as inhibition of ACh-induced calcium mobilization. The data set is classed as functional, cell-based.
The target of data set [14] is T7, Alpha-1D adrenergic receptor (Homo sapiens) (UniProt P25100).
T7 sequence (whole entry): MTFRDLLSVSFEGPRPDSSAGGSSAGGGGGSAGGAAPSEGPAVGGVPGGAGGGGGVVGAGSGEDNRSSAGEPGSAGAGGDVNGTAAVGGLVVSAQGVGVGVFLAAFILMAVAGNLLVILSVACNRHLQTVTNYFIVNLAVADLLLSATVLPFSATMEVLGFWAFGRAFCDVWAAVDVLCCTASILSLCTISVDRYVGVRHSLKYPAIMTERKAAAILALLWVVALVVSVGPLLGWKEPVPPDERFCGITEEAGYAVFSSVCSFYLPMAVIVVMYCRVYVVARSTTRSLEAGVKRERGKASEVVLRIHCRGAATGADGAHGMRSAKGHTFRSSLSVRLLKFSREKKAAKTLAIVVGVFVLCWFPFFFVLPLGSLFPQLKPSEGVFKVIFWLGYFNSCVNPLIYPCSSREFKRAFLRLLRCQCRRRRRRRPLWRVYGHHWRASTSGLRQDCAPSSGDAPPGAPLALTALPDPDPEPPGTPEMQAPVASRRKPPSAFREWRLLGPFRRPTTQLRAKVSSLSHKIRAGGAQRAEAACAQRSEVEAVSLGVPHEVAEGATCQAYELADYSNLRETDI
Kind of data set: Binding affinity to human adrenaline alpha-1D receptor at 3 uM by radioligand displacement assay relative to control. A general note: Displacement assays read how much labelled ligand stays bound in the presence of the test substance.

Data set [15] concerns the target D(2) dopamine receptor (Homo sapiens) (UniProt P14416). The data set can be described thus: Binding affinity to human dopamine D2 receptor at 3 uM by radioligand displacement assay relative to control.
In data set [16] the target is Histamine H1 receptor (Homo sapiens) (UniProt P35367). Kind of data set: Binding affinity to human histamine H1 receptor at 3 uM by radioligand displacement assay relative to control.
In a further data set the test system is Rattus norvegicus. The data set can be described thus: Antipsychotic activity in po dosed Sprague-Dawley rat assessed as reversal of methamphetamine-induced hyperlocomotion administered 60 mins prior to methamphetamine challenge measured for 10 to 80 mins post methamphetamine challenge. In kind it is functional, organism-based. The gist of the method:
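Rats were dosed orally with test compound (1–10 mg/kg) or vehicle 60 min before methamphetamine (0.1 mg/kg, ip). Locomotor activity was recorded for 80 min starting 10 min after the methamphetamine injection. Values are mean ± SEM, n = 6.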

In the next data set the test system is P-gp. Kind of data set: Activity of p-gp (unknown origin) assessed as efflux ratio. The data set is classed as ADME. The conditions noted are these: human, not told.

The values below come from ChEMBL document CHEMBL3286277, “Discovery of N-sulfonyl-7-azaindoline derivatives as potent, orally available and selective M(4) muscarinic acetylcholine receptor agonists” (Bioorg Med Chem Lett, 2014).

The source made the active and inactive calls. The calls are words filed in the database; no cut-off is given here.

Chain of Voltage-gated inwardly rectifying potassium channel KCNH2 (Q12809 whole entry): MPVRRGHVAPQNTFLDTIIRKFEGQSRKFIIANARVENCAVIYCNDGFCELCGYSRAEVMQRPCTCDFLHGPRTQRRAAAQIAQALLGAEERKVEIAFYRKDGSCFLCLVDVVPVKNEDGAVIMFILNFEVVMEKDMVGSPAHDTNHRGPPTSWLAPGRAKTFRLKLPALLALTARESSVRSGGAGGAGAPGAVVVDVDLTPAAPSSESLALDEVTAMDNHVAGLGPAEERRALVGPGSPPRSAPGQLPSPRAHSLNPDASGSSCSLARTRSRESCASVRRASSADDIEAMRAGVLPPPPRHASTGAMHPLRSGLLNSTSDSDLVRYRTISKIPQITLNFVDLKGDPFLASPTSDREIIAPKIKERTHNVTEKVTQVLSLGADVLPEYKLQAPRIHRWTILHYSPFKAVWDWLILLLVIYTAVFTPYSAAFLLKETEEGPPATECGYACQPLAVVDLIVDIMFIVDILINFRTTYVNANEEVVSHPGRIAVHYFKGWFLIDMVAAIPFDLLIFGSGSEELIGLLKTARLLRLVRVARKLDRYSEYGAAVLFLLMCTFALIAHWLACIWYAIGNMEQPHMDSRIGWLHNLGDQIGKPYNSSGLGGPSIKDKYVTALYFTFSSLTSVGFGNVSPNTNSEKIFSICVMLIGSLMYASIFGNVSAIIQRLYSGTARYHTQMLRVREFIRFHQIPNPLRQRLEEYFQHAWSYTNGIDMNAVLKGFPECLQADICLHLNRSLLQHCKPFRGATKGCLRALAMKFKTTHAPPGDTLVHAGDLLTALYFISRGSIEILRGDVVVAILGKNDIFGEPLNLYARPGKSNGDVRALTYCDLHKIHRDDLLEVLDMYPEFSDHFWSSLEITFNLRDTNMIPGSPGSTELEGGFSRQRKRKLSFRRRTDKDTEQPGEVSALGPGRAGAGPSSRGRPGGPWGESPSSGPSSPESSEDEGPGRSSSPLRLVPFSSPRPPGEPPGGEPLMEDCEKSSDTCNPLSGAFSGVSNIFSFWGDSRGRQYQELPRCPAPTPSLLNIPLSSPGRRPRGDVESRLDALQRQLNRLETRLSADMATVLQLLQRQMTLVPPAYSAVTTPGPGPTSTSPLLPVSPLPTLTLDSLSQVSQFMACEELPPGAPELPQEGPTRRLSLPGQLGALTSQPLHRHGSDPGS
Chain of Muscarinic acetylcholine receptor M3 (Homo sapiens) (P20309 whole entry, looked up): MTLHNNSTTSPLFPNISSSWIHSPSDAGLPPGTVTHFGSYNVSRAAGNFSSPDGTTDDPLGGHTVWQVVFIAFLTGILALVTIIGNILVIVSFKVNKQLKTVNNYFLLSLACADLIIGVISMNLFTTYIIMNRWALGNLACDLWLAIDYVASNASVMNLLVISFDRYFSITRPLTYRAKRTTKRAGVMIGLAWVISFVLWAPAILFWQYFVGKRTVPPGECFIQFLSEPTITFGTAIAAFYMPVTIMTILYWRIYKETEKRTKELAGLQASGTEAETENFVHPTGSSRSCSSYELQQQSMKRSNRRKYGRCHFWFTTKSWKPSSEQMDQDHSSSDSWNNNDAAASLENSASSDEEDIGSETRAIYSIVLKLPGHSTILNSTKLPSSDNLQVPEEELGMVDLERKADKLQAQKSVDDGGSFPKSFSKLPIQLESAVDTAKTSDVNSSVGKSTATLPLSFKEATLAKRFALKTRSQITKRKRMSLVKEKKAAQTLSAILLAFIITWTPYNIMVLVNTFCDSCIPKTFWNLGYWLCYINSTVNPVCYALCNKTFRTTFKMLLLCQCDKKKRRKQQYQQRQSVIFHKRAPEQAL
Chain of D(2) dopamine receptor (Homo sapiens) (P14416 whole entry): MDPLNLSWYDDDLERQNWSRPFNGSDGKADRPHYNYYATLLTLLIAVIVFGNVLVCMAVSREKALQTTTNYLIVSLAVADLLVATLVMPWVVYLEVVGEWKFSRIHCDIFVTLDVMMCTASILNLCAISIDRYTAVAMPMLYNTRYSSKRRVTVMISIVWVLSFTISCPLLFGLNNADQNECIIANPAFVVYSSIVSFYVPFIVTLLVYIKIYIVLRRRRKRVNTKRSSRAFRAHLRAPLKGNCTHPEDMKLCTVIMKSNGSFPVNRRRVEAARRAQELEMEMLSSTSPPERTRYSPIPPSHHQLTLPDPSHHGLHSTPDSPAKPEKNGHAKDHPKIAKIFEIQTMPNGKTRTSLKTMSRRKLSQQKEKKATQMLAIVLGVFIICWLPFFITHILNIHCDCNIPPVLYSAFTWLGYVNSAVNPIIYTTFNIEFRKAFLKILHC
Chain of Histamine H1 receptor (Homo sapiens) (P35367 whole entry): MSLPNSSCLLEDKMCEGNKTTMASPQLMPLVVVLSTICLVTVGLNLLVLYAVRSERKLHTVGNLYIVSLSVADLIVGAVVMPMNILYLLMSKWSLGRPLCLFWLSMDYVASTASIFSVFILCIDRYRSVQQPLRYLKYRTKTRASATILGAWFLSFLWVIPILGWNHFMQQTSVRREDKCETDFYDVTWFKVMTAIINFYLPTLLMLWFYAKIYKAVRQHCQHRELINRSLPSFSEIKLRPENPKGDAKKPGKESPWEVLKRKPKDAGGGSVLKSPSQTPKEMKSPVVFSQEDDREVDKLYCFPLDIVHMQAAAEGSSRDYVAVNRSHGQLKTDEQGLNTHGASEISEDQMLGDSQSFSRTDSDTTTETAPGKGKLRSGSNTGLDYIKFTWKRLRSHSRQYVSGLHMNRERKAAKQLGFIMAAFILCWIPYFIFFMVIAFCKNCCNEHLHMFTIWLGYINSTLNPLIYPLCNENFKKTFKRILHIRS

`CCOC(=O)N1CCC(CN2CCC3(CC2)CN(S(C)(=O)=O)c2ncccc23)CC1`: the Emax stood at 20% in data set [1]; 12% in data set [2]; 7% in data set [3]; 88% in data set [4]; 3% in data set [5]. The compound further yielded an IC50 in data set [6] of 1.9 µM. Further, the EC50 in data set [7] was determined as 0.093 µM; in data set [8] it was 0.352 µM. Moreover, the figures for the Intrinsic activity in data set [9] and in data set [10] were 83% and 59%, respectively.
`CC(C)OC(=O)N1CCC(C)(CN2CCC3(CC2)CN(S(C)(=O)=O)c2ncccc23)CC1`: the Emax in data set [4] amounted to 3%. The compound also showed an IC50 in data set [6] of 2.75 µM.
Consider `CCOC(=O)N1CCC(C)(CN2CCC3(CC2)CN(S(C)(=O)=O)c2ncccc23)CC1`, for which the Emax in [1] was found to be 5%; in data set [2], 3%; in data set [3] it was 4%; in data set [4], 94%; in data set [5], 3%. This compound showed an IC50 in [6] of 3.63 µM. In data set [11], this compound showed a bioavailability of 49%. In addition, the Kp in [12] was determined as 0.9. Besides, in data set [7], the EC50 worked out at 0.013 µM. Further, in data set [9], the Intrinsic activity amounted to 81%. In addition, the inhibition entry in data set [13] was “Active”. Besides, the inhibition was determined as 0% in data set [14], 0% in data set [15] and 27% in data set [16]. Moreover, the Activity entry with Rattus norvegicus is “Dose-dependent effect”. Besides, the efflux ratio in the data set on P-gp was 0.9.
Consider `CCOC(=O)N1[C@@H]2CC[C@H]1C[C@H](CN1CCC3(CC1)CN(S(C)(=O)=O)c1ncccc13)C2`, for which the Emax in [4] was 4%.
`COC(=O)N1CCC(C)(CN2CCC3(CC2)CN(S(C)(=O)=O)c2ncccc23)CC1`: the Emax in [1] was found to be 3%; in [2], 2%; in data set [3], 1%; in data set [4], 52%.
For the compound `CC1(CN2CCC3(CC2)CN(S(C)(=O)=O)c2ncccc23)CCN(C(=O)OC(C)(C)C)CC1`, in [4], the Emax is 2%.

By Emax is commonly meant the maximal effect, on the per cent scale that the assay sets. As usually defined, the IC50 is the point on the concentration scale where inhibition reaches its midpoint. A higher IC50 goes with a need for much substance. As usually defined, the EC50 is the concentration giving half of the maximal effect. As usually defined, the bioavailability is dose-corrected exposure relative to a reference, in per cent. The inhibition is the percentage by which the read-out fell short of the control. The efflux ratio is the permeability from basolateral to apical divided by that in the opposite direction, in the common usage.
